Assay results reported in ChEMBL document CHEMBL1121537, “Anticoccidial derivatives of 6-azauracil. 3. Synthesis, high activity, and short plasma half-life of 1-phenyl-6-azauracils containing sulfonamide substituents” (J Med Chem, 1980).

Assays:
[1] = Half life in plasma of young cockerels; format: ADME, organism-based, Gallus gallus; conditions: male, chicken
Procedure, shortened: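 Plasma half-life in young cockerels, about 10 days old, determined by a previously described method.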

[2] = tested on: Eimeria tenella; assay: Minimum effective concentration required to prevent formation of detectable lesions in Eimeria tenella infected leghorn cockerels.; format: functional; conditions: read-out: MEC
Procedure, shortened: (§1)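 Leghorn cockerels infected with Eimeria tenella, screened by a modified version of a published screening method. The minimum effective concentration, in ppm, is the lowest level that prevents detectable lesions.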

[3] = tested on: Eimeria acervulina; assay: The compound was evaluated for the variations in the vulnerability to Eimeria acervulina; format: functional; conditions: read-out: MEC
[4] = tested on: Eimeria tenella; assay: The compound was evaluated for the variations in the vulnerability to Eimeria tenella; format: functional; conditions: read-out: MEC
[5] = species: Gallus gallus; assay: The compound was evaluate for the minimum amount required to prevent formation of detectable disease lesions against Eimeria tenella infections.; format: functional; procedure, shortened: as §1
[6] = tested on: Gallus gallus; assay: Plasma level measured 3h after oral administration of 4-5 mg/kg body weight in young cockerels; format: functional, organism-based
Procedure, shortened: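 Young cockerels, about 10 days old, given 4-5 mg/kg body weight orally; drug level in plasma measured 3 h after dosing, in mcg/mL.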

[7] = Half life in plasma of older birds; format: ADME, organism-based, Gallus gallus; conditions: chicken
Procedure, shortened: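 Plasma half-life in older birds, about 9-10 weeks old, determined by a previously described method.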

[8] = tested on: Gallus gallus; assay: Plasma level measured 3h after oral administration of 4-5 mg/kg body weight in older birds; format: functional, organism-based
Procedure, shortened: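 Older birds, about 9-10 weeks old, given 4-5 mg/kg body weight orally; drug level in plasma measured 3 h after dosing, in mcg/mL.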

[9] = tested on: Eimeria acervulina; assay: The compound was evaluated for the variations in the vulnerability to Eimeria acervulina; value ranges from 15-30; format: functional; conditions: read-out: MEC
[10] = tested on: Eimeria maxima; assay: The compound was evaluated for the variations in the vulnerability to Eimeria maxima; format: functional; conditions: read-out: MEC
[11] = tested on: Eimeria tenella; assay: The compound was evaluated for the variations in the vulnerability to Eimeria tenella,; format: functional; conditions: read-out: MEC
[12] = species: Gallus gallus; assay: Minimum effective concentration required to prevent formation of detectable lesions in Eimeria tenella infected leghorn cockerels; value ranges from 15 to 30; format: functional; procedure, shortened: as §1

Row | SMILES | minimal effective concentration [2] | further results
1 | O=c1cnn(-c2ccccc2)c(=O)[nH]1 | 500 µg/mL | half-life [1]: 8 h
2 | Cc1cc(-n2ncc(=O)[nH]c2=O)cc(Cl)c1S(=O)(=O)N1CCSCC1 | 120 µg/mL | 
3 | O=c1cnn(-c2cc(Cl)c(S(=O)(=O)N3CCOCC3)c(Cl)c2)c(=O)[nH]1 |  | minimal effective concentration [3]: 30 µg/mL; minimal effective concentration [4]: 15 µg/mL; MEC [5]: 30 p.p.m.
4 | O=c1cnn(-c2ccc(S(=O)(=O)Nc3cccc(Cl)c3)c(Cl)c2)c(=O)[nH]1 | > 500 µg/mL | 
5 | Cc1cc(-n2ncc(=O)[nH]c2=O)cc(Cl)c1S(=O)(=O)N(C)C | 60 µg/mL | 
6 | O=c1cnn(-c2cccc(Cl)c2)c(=O)[nH]1 | 120 µg/mL | 
7 | COc1c(Cl)cc(-n2ncc(=O)[nH]c2=O)cc1Cl | 250 µg/mL | half-life [1]: 2 h
8 | CN(C)S(=O)(=O)c1ccc(-n2ncc(=O)[nH]c2=O)cc1Cl | 250 µg/mL | 
9 | Cc1cc(C)cc(-n2ncc(=O)[nH]c2=O)c1 | 30 µg/mL | half-life [1]: 6 h; Plasma level [6]: 8.1 µg/mL; half-life [7]: 12 h; Plasma level [8]: 22.4 µg/mL
10 | O=c1cnn(-c2ccc(S(=O)(=O)N3CCSCC3)c(Cl)c2)c(=O)[nH]1 | 60 µg/mL | 
11 | Cc1cc(-n2ncc(=O)[nH]c2=O)ccc1S(=O)(=O)N(C)C1CCCC1 | > 120 µg/mL | 
12 | O=c1cnn(-c2cc(Br)c(S(=O)(=O)N3CCOCC3)c(Br)c2)c(=O)[nH]1 | > 30 µg/mL | 
13 | COCCN(CCOC)S(=O)(=O)c1c(C)cc(-n2ncc(=O)[nH]c2=O)cc1C | 250 µg/mL | 
14 | O=c1cnn(-c2ccc(S(=O)(=O)N3CCC(O)CC3)c(Cl)c2)c(=O)[nH]1 | > 250 µg/mL | 
15 | O=c1cnn(-c2ccc(S(=O)(=O)N3CCCCC3)c(Cl)c2)c(=O)[nH]1 | 250 µg/mL | 
16 | Cc1cc(-n2ncc(=O)[nH]c2=O)cc(Cl)c1S(=O)(=O)N1CCOCC1 | 10 µg/mL | half-life [1]: 1 h; Plasma level [6]: 0.38 µg/mL; minimal effective concentration [3]: 60 µg/mL; minimal effective concentration [4]: 10 µg/mL

Row | SMILES | minimal effective concentration [2] | further results
17 | Cc1ccc(NS(=O)(=O)c2ccc(-n3ncc(=O)[nH]c3=O)cc2Cl)cc1Cl | > 250 µg/mL | 
18 | O=c1cnn(-c2cc(Cl)c(N3CCOCC3)c(Cl)c2)c(=O)[nH]1 |  | minimal effective concentration [9]: 30 µg/mL; MEC [5]: 15 p.p.m.; minimal effective concentration [10]: 15 µg/mL; minimal effective concentration [11]: 15 µg/mL
19 | Cc1cc(-n2ncc(=O)[nH]c2=O)cc(C)c1S(=O)(=O)Cl | 250 µg/mL | 
20 | CN(CCO)S(=O)(=O)c1ccc(-n2ncc(=O)[nH]c2=O)cc1Cl | > 120 µg/mL | 
21 | CCOC(=O)N1CCN(S(=O)(=O)c2ccc(-n3ncc(=O)[nH]c3=O)cc2Cl)CC1 | > 250 µg/mL | 
22 | O=c1cnn(-c2ccc(S(=O)(=O)N3CCC(Cc4ccccc4)CC3)c(Cl)c2)c(=O)[nH]1 | > 250 µg/mL | 
23 | O=c1cnn(-c2ccc(S(=O)(=O)Cl)cc2)c(=O)[nH]1 | > 250 µg/mL | 
24 | CCOC(CN(CC(OCC)OCC)S(=O)(=O)c1ccc(-n2ncc(=O)[nH]c2=O)cc1Cl)OCC | 250 µg/mL | 
25 | C=CCN(C)S(=O)(=O)c1ccc(-n2ncc(=O)[nH]c2=O)cc1C | 120 µg/mL | 
26 | O=c1cnn(-c2cc(Cl)cc(Cl)c2)c(=O)[nH]1 | 4 µg/mL | half-life [1]: 56 h; Plasma level [6]: 14.5 µg/mL; half-life [7]: 150 h; Plasma level [8]: 24.3 µg/mL
27 | CN(Cc1ccc(Cl)cc1)S(=O)(=O)c1ccc(-n2ncc(=O)[nH]c2=O)cc1Cl | 500 µg/mL | 
28 | CCCN(C)S(=O)(=O)c1c(C)cc(-n2ncc(=O)[nH]c2=O)cc1C | 120 µg/mL | 
29 | O=c1cnn(-c2ccc(S(=O)(=O)N3CCSC3)c(Cl)c2)c(=O)[nH]1 | > 120 µg/mL | 
30 | Cc1cc(-n2ncc(=O)[nH]c2=O)cc(C)c1S(=O)(=O)N1CCCC1 | 60 µg/mL | 
31 | Cc1cc(-n2ncc(=O)[nH]c2=O)ccc1S(=O)(=O)N1CCOCC1 |  | half-life [1]: 1.1 h; Plasma level [6]: 3.1 µg/mL; minimal effective concentration [3]: 30 µg/mL; minimal effective concentration [4]: 15 µg/mL; MEC [12]: 15 p.p.m.
32 | CCN(C(C)C)S(=O)(=O)c1ccc(-n2ncc(=O)[nH]c2=O)cc1C | 500 µg/mL | 
